Holding throughout (type): functional
The species named for one assay is Homo sapiens. Nature of the assay: In vitro inhibitory activity against IL-1 generation by using human monocyte. In outline:
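Healthy-donor peripheral mononuclear cells, adhered 1.5 h in RPMI 1640 with 10% heat-inactivated autologous serum. Adherent monocytes then stimulated with LPS 1 μg/mL for 16–18 h in 1% autologous serum with 0.1% ethanol, ± drug. Extra- plus intracellular IL-1 read by LAF assay against a recombinant human IL-1β curve. IC50 by least squares; mean of ≥2 experiments.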

For assay [1], the species on record is Rattus norvegicus. Nature of the assay: In vitro inhibitory activity against IL-1 generation by using rat exudated macrophages. In outline:
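Fisher rat peritoneal exudate cells collected 4 days after i.p. 2.5% glycogen. Cells adhered 1.5 h at 37 °C in 1% normal rat serum. Adherent macrophages stimulated with LPS 1 ng/mL for 4 h ± compound. Intracellular IL-1 read by LAF assay against a recombinant human IL-1α curve. IC50 by least squares; mean of duplicates.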

Assay [2] concerns Rattus norvegicus. Nature of the assay: Compound was evaluated in vivo for the percent inhibition of IL-1 generation in rat CMC-LPS air pouch model at 100 uM concentration. In outline: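 Rat air pouch: 10 mL air s.c. into the dorsum, 2% CMC-Na in saline 24 h later, then LPS 5 ng 24 h after CMC. Compound given locally in 5% EtOH-RPMI with 30% autologous serum, 100 μM final in exudate, at 30 min before and just before LPS. Exudate IL-1 (extra- plus intracellular) read by LAF at 4 h. n=5; % inhibition ± SEM.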

The subject of assay [3] is Rattus norvegicus. Nature of the assay: The compound was tested for IL-1 generation on CMC-LPS air-pouch model at 3 mg/kg by oral administration. In outline: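 Rats got 10 mL subcutaneous dorsal air, then 6 mL sterile 2% (w/v) CMC-Na in saline into the pouch 24 h later, then 5 ng LPS in 0.5 mL saline 24 h after that. Compound given orally as a suspension in 0.5% methyl cellulose 2 h before LPS. Exudate collected 4 h after LPS. Extra- plus intracellular IL-1 measured by LAF assay against a human recombinant IL-1α curve. Percent inhibition versus control; five rats per group.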

For assay [4], the system named is Rattus norvegicus. Nature of the assay: % inhibition against arthritis on adjuvant-untreated paw in rats at 1 mg/kg by oral administration. The essentials:
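Adjuvant arthritis in rats; drug given orally once daily from the first day of adjuvant treatment. Swelling of the adjuvant-untreated paw measured by plethysmometer on day 15 after adjuvant; % inhibition versus control. Mean ± SEM of 6–10 animals; significance versus control.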

Assay [5] relates to Rattus norvegicus. Nature of the assay: The compound was tested for Granuloma generation on CMC-LPS air-pouch model at 3 mg/kg by oral administration. In outline: (§1)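 Rat CMC-LPS air pouch (air, 2% CMC-Na, then LPS 5 ng). Oral dosing in 0.5% methyl cellulose 2 h before LPS. Granuloma wet weight determined 5 days after LPS; % inhibition versus control, with an LPS-free group included.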

In assay [6] the test system is Rattus norvegicus. Nature of the assay: Inhibitory activity against Granuloma on CMC-LPS air-pouch model at 3 mg/kg by oral administration. The essentials:
as §1

Assay [7] relates to Rattus norvegicus. Nature of the assay: Inhibitory activity against IL-1 on CMC-LPS air-pouch model at 3 mg/kg by oral administration. In outline: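 Rat CMC-LPS air pouch: air s.c., 2% CMC-Na 24 h later, LPS 5 ng 24 h after that. Compound given orally in 0.5% methyl cellulose 2 h before LPS. Exudate collected at 4 h; IL-1 (extra- plus intracellular) read by LAF assay against a recombinant human IL-1α curve.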

The subject of assay [8] is Rattus norvegicus. Nature of the assay: Inhibitory activity against PGE-2 on CMC-LPS air-pouch model at 3 mg/kg by oral administration. The essentials: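 Rat CMC-LPS air pouch (air, 2% CMC-Na, then LPS 5 ng). Oral dosing in 0.5% methyl cellulose 2 h before LPS. PGE2 in the exudate supernatant collected 4 h after LPS, measured by radioimmunoassay.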

`CCc1cccc2c(/C=C/C(=O)O)cc(Cl)c(O)c12`: the IC50 – broadly, the concentration at which inhibition is half-maximal – in the assay listed under Homo sapiens came out at 5.4 µM; in the assay filed under Rattus norvegicus [1] it was 6 µM. Besides, the Inhibition (in general, the share of the control response that was lost under treatment) in the assay on Rattus norvegicus [2] was less than 25%.
Compound `COc1ccc2c(c1)c(CC(=O)O)c(C)n2C(=O)c1ccc(Cl)cc1` [INDOMETHACIN] returned an IL-1 level in the assay on Rattus norvegicus [3] of 995 units/mL. Also, the inhibition in vivo (usually the change of the read-out against control, counted positive when it falls) at 1 mg/kg in the assay on Rattus norvegicus [4] turned out to be 47.8%. Further, the Wet weight in the assay on Rattus norvegicus [5] came out at 2.08 g. The inhibition in vivo at 3 mg/kg in the assay with Rattus norvegicus [6] was less than 25%; in the assay with Rattus norvegicus [7] it was less than 25%; with Rattus norvegicus [8], 97%.

The values above are taken from ChEMBL document CHEMBL1126114, “A novel orally active inhibitor of IL-1 generation: synthesis and structure-activity relationships of 3-(4-hydroxy-1-naphthalenyl)-2-propenoic acid derivatives” (J Med Chem, 1992).
